ChEMBL document CHEMBL1155169, “Influence of morbid obesity on the single-dose pharmacokinetics of daptomycin” (Antimicrob Agents Chemother, 2007)

Key:
[1] = Total clearance in normal weight human at 236 mg infused over 30 mins; assay type: ADME, organism-based; settings: in vivo, iv
Outline: (§1)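 Adult females received 4 mg/kg daptomycin by total body weight, IV over 30 min. Plasma sampled to 24 h and assayed by HPLC-UV at 214 nm. Total clearance = dose/AUC0-∞ (trapezoidal AUC0-24 plus C24/kel). Normalized to total body weight, ideal body weight (45.5 + 2.3 × inches over 5 ft) or fat-free weight from bioelectric impedance.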

[2] = Cmax in morbidly obese human at 461 mg infused over 30 mins; assay type: ADME, organism-based; set-up: dose 461 mg; settings: in vivo, iv
[3] = species: Homo sapiens; assay: Total clearance per kg of ideal body weight in normal weight human at 236 mg infused over 30 mins; assay type: ADME, organism-based; settings: in vivo, iv, 0.5 h; outline: as §1
[4] = Renal clearance per kg of fat-free weight in normal weight human at 236 mg infused over 30 mins; assay type: ADME, organism-based, Kidney; settings: in vivo, iv, read-out: CL_renal (converted)
Outline: (§2)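 Adult females were given a single 30-min IV infusion (4 mg/kg total body weight). Bladder voided before dosing, then urine collected for 24 h. Urine and plasma assayed by HPLC-UV at 214 nm. Renal clearance = 24-h urinary amount / plasma AUC0-24. Normalized to total body weight, ideal body weight or bioimpedance fat-free weight.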

[5] = Volume of distribution in morbidly obese human at 461 mg infused over 30 mins; assay type: ADME, organism-based; settings: in vivo, iv
[6] = species: Homo sapiens; assay: Volume of distribution per kg of fat-free weight in normal weight human at 236 mg infused over 30 mins; assay type: ADME, organism-based; settings: in vivo, iv, 0.5 h
[7] = Volume of distribution in normal weight human at 236 mg infused over 30 mins; assay type: ADME, organism-based; settings: in vivo, iv
[8] = Renal clearance per kg of total body weight in morbidly obese human at 461 mg infused over 30 mins; assay type: ADME, organism-based, Kidney; settings: in vivo, iv, read-out: CL_renal (converted); outline: as §2
[9] = Renal clearance per kg of fat-free weight in morbidly obese human at 461 mg infused over 30 mins; assay type: ADME, organism-based, Kidney; settings: in vivo, iv, read-out: CL_renal (converted); outline: as §2
[10] = Cmin in morbidly obese human at 461 mg infused over 30 mins after 24 hrs; assay type: ADME, organism-based; settings: in vivo, iv, read-out: Cmin
[11] = species: Homo sapiens; assay: Volume of distribution per kg of ideal body weight in normal weight human at 236 mg infused over 30 mins; assay type: ADME, organism-based; settings: in vivo, iv, 0.5 h
[12] = AUC (0 to infinity) in morbidly obese human at 461 mg infused over 30 mins; assay type: ADME, organism-based; set-up: dose 461 mg, time infinity; settings: plasma, iv
Outline: (§3)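 Single 30-min IV infusion at 4 mg/kg total body weight in adult females. Plasma sampled at 0.5, 1, 1.5, 2, 4, 8, 12 and 24 h and assayed by HPLC-UV at 214 nm. kel came from log-linear regression, giving t1/2 = ln2/kel. AUC0-∞ is the linear-trapezoidal AUC0-24 plus C24/kel.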

[13] = species: Homo sapiens; assay: Volume of distribution per kg of ideal body weight in morbidly obese human at 461 mg infused over 30 mins; assay type: ADME, organism-based; settings: in vivo, iv, 0.5 h
[14] = species: Homo sapiens; assay: Total clearance per kg of total body weight in morbidly obese human at 461 mg infused over 30 mins; assay type: ADME, organism-based; settings: in vivo, iv, 0.5 h; outline: as §1
[15] = species: Homo sapiens; assay: Total clearance per kg of fat-free weight in normal weight human at 236 mg infused over 30 mins; assay type: ADME, organism-based; settings: in vivo, iv, 0.5 h; outline: as §1
[16] = Total clearance in morbidly obese human at 461 mg infused over 30 mins; assay type: ADME, organism-based; settings: in vivo, iv; outline: as §1
[17] = Half life in morbidly obese human at 461 mg infused over 30 mins; assay type: ADME, organism-based; settings: in vivo, iv; outline: as §3
[18] = Renal clearance per kg of ideal body weight in normal weight human at 236 mg infused over 30 mins; assay type: ADME, organism-based, Kidney; settings: in vivo, iv, read-out: CL_renal (converted); outline: as §2
[19] = species: Homo sapiens; assay: Total clearance per kg of ideal body weight in morbidly obese human at 461 mg infused over 30 mins; assay type: ADME, organism-based; settings: in vivo, iv, 0.5 h; outline: as §1
[20] = Protein binding in normal weight human serum at 236 mg infused over 30 mins; assay type: ADME, cell-free; settings: iv, read-out: PB (converted)
Outline: (§4)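 Serum (separator tubes) was drawn at 0.5, 2 and 8 h after a single 30-min IV infusion of 4 mg/kg (total body weight) in adult females. Samples were spun at 1,500 × g for 10 min and stored at −80°C. Binding was measured by equilibrium dialysis, solid-phase extraction and LC-MS, linear over 1–250 μg/ml.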

[21] = species: Homo sapiens; assay: Total clearance per kg of fat-free weight in morbidly obese human at 461 mg infused over 30 mins; assay type: ADME, organism-based; settings: in vivo, iv, 0.5 h; outline: as §1
[22] = Cmax in normal weight human at 236 mg infused over 30 mins; assay type: ADME, organism-based; set-up: dose 236 mg; settings: in vivo, iv
[23] = species: Homo sapiens; assay: Total clearance per kg of total body weight in normal weight human at 236 mg infused over 30 mins; assay type: ADME, organism-based; settings: in vivo, iv, 0.5 h; outline: as §1
[24] = species: Homo sapiens; assay: Volume of distribution per kg of fat-free weight in morbidly obese human at 461 mg infused over 30 mins; assay type: ADME, organism-based; settings: in vivo, iv, 0.5 h
[25] = AUC (0 to infinity) in normal weight human at 236 mg infused over 30 mins; assay type: ADME, organism-based; set-up: dose 236 mg, time infinity; settings: plasma, iv; outline: as §3
[26] = Renal clearance in normal weight human at 236 mg infused over 30 mins; assay type: ADME, organism-based, Kidney; settings: in vivo, iv, read-out: CL_renal (converted); outline: as §2
[27] = Renal clearance per kg of total body weight in normal weight human at 236 mg infused over 30 mins; assay type: ADME, organism-based, Kidney; settings: in vivo, iv, read-out: CL_renal (converted); outline: as §2
[28] = Renal clearance in morbidly obese human at 461 mg infused over 30 mins; assay type: ADME, organism-based, Kidney; settings: in vivo, iv, read-out: CL_renal (converted); outline: as §2
[29] = Cmin in normal weight human at 236 mg infused over 30 mins after 24 hrs; assay type: ADME, organism-based; settings: in vivo, iv, read-out: Cmin
[30] = Half life in normal weight human at 236 mg infused over 30 mins; assay type: ADME, organism-based; settings: in vivo, iv; outline: as §3
[31] = Protein binding in morbidly obese human serum at 461 mg infused over 30 mins; assay type: ADME, cell-free; settings: iv, read-out: PB (converted); outline: as §4
[32] = species: Homo sapiens; assay: Volume of distribution per kg of total body weight in normal weight human at 236 mg infused over 30 mins; assay type: ADME, organism-based; settings: in vivo, iv, 0.5 h
[33] = species: Homo sapiens; assay: Volume of distribution per kg of total body weight in morbidly obese human at 461 mg infused over 30 mins; assay type: ADME, organism-based; settings: in vivo, iv, 0.5 h
[34] = Renal clearance per kg of ideal body weight in morbidly obese human at 461 mg infused over 30 mins; assay type: ADME, organism-based, Kidney; settings: in vivo, iv, read-out: CL_renal (converted); outline: as §2
[35] = Cmax in human at 4 mg/kg of total body weight; assay type: ADME, organism-based; set-up: dose 4 mg/kg; settings: in vivo

With `CCCCCCCCCC(=O)N[C@@H](Cc1c[nH]c2ccccc12)C(=O)N[C@H](CC(N)=O)C(=O)N[C@@H](CC(=O)O)C(=O)N[C@@H]1C(=O)NCC(=O)N[C@@H](CCCN)C(=O)N[C@@H](CC(=O)O)C(=O)N[C@H](C)C(=O)N[C@@H](CC(=O)O)C(=O)NCC(=O)N[C@H](CO)C(=O)N[C@@H]([C@H](C)CC(=O)O)C(=O)N[C@@H](CC(=O)c2ccccc2N)C(=O)O[C@@H]1C` the clearance [1] was 12.2 mL/min, the Cmax [2] was 67.3 µg/mL and the CL [3] was 0.013 L/h. The CL renal at 0.5 h [4] was 0.217 mL/min, the Vd [5] was 10 L and the Vd [6] was 0.18 L. The Vd [7] was 7.69 L, the CL renal at 0.5 h [8] was 0.0733 mL/min and the CL renal at 0.5 h [9] was 0.153 mL/min. It also gave a concentration at 24 h [10] of 6550 ng/mL, a Vd [11] of 0.14 L and an AUC(0-inf) [12] of 581 µg·h/mL. For the same molecule, the Vd [13] was 0.19 L, the CL [14] was 0.0071 L/h and the CL [15] was 0.016 L/h. The clearance [16] was 13.7 mL/min, the half-life [17] was 521 min and the CL renal at 0.5 h [18] was 0.165 mL/min. For the same molecule, the CL [19] was 0.016 L/h, the fraction unbound at 0.5 h [20] was 0.1 and the CL [21] was 0.015 L/h. The Cmax [22] was 42300 ng/mL, the CL [23] was 0.012 L/h and the Vd [24] was 0.18 L. The AUC(0-inf) [25] was 346 µg·h/mL, the CL renal at 0.5 h [26] was 9.83 mL/min and the CL renal at 0.5 h [27] was 0.158 mL/min. It also gave a CL renal at 0.5 h [28] of 8.33 mL/min, a concentration at 24 h [29] of 3390 ng/mL and a half-life [30] of 463 min. It also gave a fraction unbound at 0.5 h [31] of 0.112, a Vd [32] of 0.13 L and a Vd [33] of 0.09 L. For the same molecule, the CL renal at 0.5 h [34] was 0.16 mL/min and the Cmax [35] was 42300 ng/mL.
